Measurements from ChEMBL document CHEMBL1145153, “Discovery of potent anilide inhibitors against the severe acute respiratory syndrome 3CL protease” (J Med Chem, 2005).
*1 amine or outer side, *2 acyl side, *3 side chain or, on linkers, in order; H or OH if unused. Where a SMILES comes first, the peptide text is derived from it. [ ]: non-standard residue; d: D form. The star is where a group is joined. ξ: configuration not given here. NH(2-Cl-4-NO2-phenyl) = O=[N+]([O-])c1ccc(N*)c(Cl)c1; Phe(4-F) = N[C@@H](Cc1ccc(F)cc1)C(=O)O; Thr(3ξ) = CC(O)[C@H](N)C(=O)O; Morpholide = C1CN(*)CCO1; Cbz = O=C(OCc1ccccc1)*; CO = O=C([*:1])[*:2]; Piv = CC(C)(C)C(=O)*; Propionyl = CCC(=O)*; Bz = O=C(c1ccccc1)*; X1 = CC1CCN(*)O1

assay: Concentration required to inhibit SARS-CoV 3CL protease catalyzed cleavage of fluorogenic peptide Dabcyl-KTSAVLQSGFRKME-Edans by 50%
How it was run: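 Purified enzyme (stock held in 12 mM Tris-HCl pH 7.5, 120 mM NaCl, 0.1 mM EDTA, 1 mM DTT, 7.5 mM β-ME) at 50 nM with 6 μM substrate in 20 mM Bis-Tris pH 7.0. Cleavage followed as fluorescence increase, excitation 355 nm, emission 538 nm. IC50 taken from initial velocities plotted against inhibitor concentration.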

First: CC(C)[C@H](NC(=O)C(C)(C)C)C(=O)N[C@@H](Cc1ccccc1)C(=O)N[C@H](C(=O)N[C@@H](Cc1ccccc1)C(=O)Nc1ccc([N+](=O)[O-])cc1Cl)C(C)O (stereo not given in full) (Piv-VF[Thr(3ξ)]F-{NH(2-Cl-4-NO2-phenyl)})
Second: CC1CCN(C(=O)N[C@H](C(=O)N[C@@H](Cc2ccccc2)C(=O)N[C@H](C(=O)N[C@@H](Cc2ccccc2)C(=O)Nc2ccc([N+](=O)[O-])cc2Cl)C(C)O)C(C)C)O1 (stereo not given in full) ({X1-CO}-VF[Thr(3ξ)]F-{NH(2-Cl-4-NO2-phenyl)})
The IC50 of the first is 2.5-fold lower: 2 µM for the first, 5 µM for the second. The first is the more potent here.

First: CC(C)C[C@H](NC(=O)[C@@H](NC(=O)c1cccs1)C(C)C)C(=O)N[C@@H](Cc1ccccc1)C(=O)Nc1ccc([N+](=O)[O-])cc1Cl
Second: CC(C)C[C@H](CC(=O)[C@@H](NC(=O)c1cccs1)C(C)C)C(=O)N[C@@H](Cc1ccccc1)C(=O)Nc1ccc([N+](=O)[O-])cc1Cl
The IC50 of the first is 4.4-fold lower: 5 µM for the first, 22 µM for the second.

O=C(N[C@@H](Cc1ccccc1)C(=O)Nc1ccc([N+](=O)[O-])cc1Cl)c1ccccc1 and O=C(N[C@@H](Cc1ccccc1)C(=O)Nc1ccc([N+](=O)[O-])cc1)c1ccccc1 cannot be ordered by IC50: greater than 10 µM for the first, greater than 10 µM for the second.

Going from CCCCCCCCCCCCCCC(Br)C(=O)N[C@@H](Cc1ccccc1)C(=O)Nc1ccc([N+](=O)[O-])cc1Cl (stereo not given in full) to CC(C)(C)OC(=O)N[C@@H](Cc1ccccc1)C(=O)Nc1ccc([N+](=O)[O-])cc1Cl, the IC50 rises from 3 µM to greater than 50 µM.

First: CC(C)[C@H](NC(=O)c1cccs1)C(=O)C[C@@H](Cc1ccccc1)C(=O)N[C@@H](Cc1ccccc1)C(=O)Nc1ccc([N+](=O)[O-])cc1Cl
Second: CC(C)[C@H](NC(=O)c1cccs1)C(=O)N[C@@H](Cc1ccccc1)C(=O)N[C@@H](Cc1ccccc1)C(=O)Nc1ccc([N+](=O)[O-])cc1Cl
The IC50 of the first is 3.2-fold higher: 16 µM for the first, 5 µM for the second. The second is the more potent here.

First: CN(C)c1ccc(C(=O)N[C@@H](Cc2ccccc2)C(=O)Nc2ccc([N+](=O)[O-])cc2)cc1
Second: CN(C)c1ccc(C(=O)N[C@@H](Cc2ccccc2)C(=O)Nc2ccc([N+](=O)[O-])cc2Cl)cc1
The IC50 of the first is higher: greater than 10 µM for the first, 0.06 µM for the second. The second is the more potent here.

Going from CC1CCN(C(=O)N[C@H](C(=O)N[C@@H](Cc2ccccc2)C(=O)N[C@@H](Cc2ccccc2)C(=O)Nc2ccc([N+](=O)[O-])cc2Cl)C(C)C)O1 (stereo not given in full) to CC(C)C[C@H](NC(=O)[C@@H](NC(=O)c1ccccc1)C(C)C)C(=O)N[C@@H](Cc1ccccc1)C(=O)Nc1ccc([N+](=O)[O-])cc1Cl, the IC50 falls from 7 µM to 4 µM (1.8-fold). The second is the more potent here.

Compared with CCC(=O)N[C@H](C(=O)N[C@@H](CC(C)C)C(=O)N[C@H](C(=O)N[C@@H](Cc1ccccc1)C(=O)Nc1ccc([N+](=O)[O-])cc1Cl)C(C)O)C(C)C (stereo not given in full) (Propionyl-VL[Thr(3ξ)]F-{NH(2-Cl-4-NO2-phenyl)}), CC(C)C[C@H](NC(=O)[C@@H](NC(=O)N1CCOCC1)C(C)C)C(=O)N[C@H](C(=O)N[C@@H](Cc1ccccc1)C(=O)Nc1ccc([N+](=O)[O-])cc1Cl)C(C)O (stereo not given in full) ({Morpholide-CO}-VL[Thr(3ξ)]F-{NH(2-Cl-4-NO2-phenyl)}) is 2.3-fold higher in IC50: 7 µM for the first, 16 µM for the second.

O=C(C[C@H](O)C(=O)N[C@@H](Cc1ccccc1)C(=O)Nc1ccc([N+](=O)[O-])cc1Cl)NC(Cc1ccccc1)C(=O)Nc1ccc([N+](=O)[O-])cc1Cl (stereo not given in full) and O=C(Nc1ccc([N+](=O)[O-])cc1Cl)C(Cc1ccccc1)NC(=O)[C@H](O)[C@@H](O)C(=O)N[C@@H](Cc1ccccc1)C(=O)Nc1ccc([N+](=O)[O-])cc1Cl (stereo not given in full) are within 1.5-fold of each other in IC50: 4 µM for the first, 5 µM for the second.

Going from CC(C)[C@H](NC(=O)OCc1ccccc1)C(=O)N[C@@H](Cc1ccccc1)C(=O)N[C@H](C(=O)N[C@@H](Cc1ccccc1)C(=O)Nc1ccc([N+](=O)[O-])cc1Cl)C(C)O (stereo not given in full) (Cbz-VF[Thr(3ξ)]F-{NH(2-Cl-4-NO2-phenyl)}) to CC(C)[C@H](NC(=O)c1ccccc1)C(=O)N[C@@H](Cc1ccc(F)cc1)C(=O)N[C@H](C(=O)N[C@@H](Cc1ccccc1)C(=O)Nc1ccc([N+](=O)[O-])cc1Cl)C(C)O (stereo not given in full) (Bz-V[Phe(4-F)][Thr(3ξ)]F-{NH(2-Cl-4-NO2-phenyl)}), the IC50 falls from 6 µM to 2 µM (3-fold). The second is the more potent here.

CC(C)C[C@H](CC(=O)[C@@H](NC(=O)c1ccccc1)C(C)C)C(=O)N[C@@H](Cc1ccccc1)C(=O)Nc1ccc([N+](=O)[O-])cc1Cl and CCC(=O)N[C@H](C(=O)C[C@@H](CC(C)C)C(=O)N[C@@H](Cc1ccccc1)C(=O)Nc1ccc([N+](=O)[O-])cc1Cl)C(C)C are within 1.5-fold of each other in IC50: 21 µM for the first, 27 µM for the second.

Compared with O=C(/C=C/c1c[nH]c2ccccc12)N[C@@H](Cc1ccccc1)C(=O)Nc1ccc([N+](=O)[O-])cc1Cl, Nc1ccc(C(=O)N[C@@H](Cc2ccccc2)C(=O)Nc2ccc([N+](=O)[O-])cc2Cl)cc1N is 1.5-fold lower in IC50: 3 µM for the first, 2 µM for the second.

CC(C)C[C@H](NC(=O)[C@@H](NC(=O)OC(C)(C)C)C(C)C)C(=O)N[C@@H](Cc1ccccc1)C(=O)Nc1ccc([N+](=O)[O-])cc1Cl and CC(C)C[C@H](CC(=O)[C@@H](NC(=O)OC(C)(C)C)C(C)C)C(=O)N[C@@H](Cc1ccccc1)C(=O)Nc1ccc([N+](=O)[O-])cc1Cl cannot be ordered by IC50: greater than 10 µM for the first, 19 µM for the second.

Going from CC(C)C[C@H](NC(=O)[C@@H](NC(=O)N1CCOCC1)C(C)C)C(=O)N[C@@H](Cc1ccccc1)C(=O)Nc1ccc([N+](=O)[O-])cc1Cl to CC(C)C[C@H](CC(=O)[C@@H](NC(=O)N1CCOCC1)C(C)C)C(=O)N[C@@H](Cc1ccccc1)C(=O)Nc1ccc([N+](=O)[O-])cc1Cl, the IC50 rises from 19 µM to 29 µM (1.5-fold). The first is the more potent here.

O=C(Nc1ccc([N+](=O)[O-])cc1Cl)c1cc(Cl)ccc1O [NICLOSAMIDE] and O=C(N[C@@H](Cc1ccccc1)C(=O)Nc1ccc([N+](=O)[O-])cc1Cl)c1ccc([N+](=O)[O-])cc1 cannot be ordered by IC50: greater than 10 µM for the first, greater than 10 µM for the second.

CN(C)c1ccc(C(=O)N[C@@H](Cc2ccccc2)C(=O)Nc2ccccc2Cl)cc1 and CN(C)c1ccc(C(=O)N[C@@H](Cc2ccccc2)C(=O)Nc2ccccc2)cc1 cannot be ordered by IC50: greater than 10 µM for the first, greater than 10 µM for the second.

CC(O)[C@H](NC(=O)CCC(=O)N[C@H](C(=O)N[C@@H](Cc1ccccc1)C(=O)Nc1ccc([N+](=O)[O-])cc1Cl)C(C)O)C(=O)NC(Cc1ccccc1)C(=O)Nc1ccc([N+](=O)[O-])cc1Cl (stereo not given in full) and CC(O)[C@H](NC(=O)C[C@@H](O)C(=O)N[C@H](C(=O)N[C@@H](Cc1ccccc1)C(=O)Nc1ccc([N+](=O)[O-])cc1Cl)C(C)O)C(=O)NC(Cc1ccccc1)C(=O)Nc1ccc([N+](=O)[O-])cc1Cl (stereo not given in full) are the same in IC50: 2 µM for the first, 2 µM for the second.

Compared with O=C(CCC(=O)N[C@@H](Cc1ccccc1)C(=O)Nc1ccc([N+](=O)[O-])cc1Cl)NC(Cc1ccccc1)C(=O)Nc1ccc([N+](=O)[O-])cc1Cl (stereo not given in full), CC(O)[C@H](NC(=O)[C@H](O)[C@@H](O)C(=O)N[C@H](C(=O)N[C@H](Cc1ccccc1)C(=O)Nc1ccc([N+](=O)[O-])cc1Cl)C(C)O)C(=O)N[C@@H](Cc1ccccc1)C(=O)Nc1ccc([N+](=O)[O-])cc1Cl (stereo not given in full) is lower in IC50: greater than 50 µM for the first, 2 µM for the second.

CCC(=O)N[C@H](C(=O)N[C@@H](Cc1ccc(F)cc1)C(=O)N[C@H](C(=O)N[C@@H](Cc1ccccc1)C(=O)Nc1ccc([N+](=O)[O-])cc1Cl)C(C)O)C(C)C (stereo not given in full) (Propionyl-V[Phe(4-F)][Thr(3ξ)]F-{NH(2-Cl-4-NO2-phenyl)}) and CCCC(=O)N[C@H](C(=O)N[C@@H](CC(C)C)C(=O)N[C@@H](Cc1ccccc1)C(=O)Nc1ccc([N+](=O)[O-])cc1Cl)C(C)C are within 1.5-fold of each other in IC50: 5 µM for the first, 7 µM for the second.

assay: Inhibitory constant against SARS-CoV 3CL protease catalyzed cleavage of fluorogenic peptide Dabcyl-KTSAVLQSGFRKME-Edans
How it was run: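 Fluorometric cleavage assay in 20 mM Bis-Tris pH 7.0, excitation 355 nm, emission 538 nm. Enzyme stock held in 12 mM Tris-HCl pH 7.5 with NaCl, EDTA, DTT and β-ME. Initial rates measured at two fixed inhibitor concentrations across various substrate concentrations. Ki derived using double-reciprocal plots of rate versus substrate concentration.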

Going from CC(C)C[C@H](NC(=O)[C@@H](NC(=O)c1cccs1)C(C)C)C(=O)N[C@@H](Cc1ccccc1)C(=O)Nc1ccc([N+](=O)[O-])cc1Cl to CC(C)[C@H](NC(=O)c1cccs1)C(=O)N[C@@H](Cc1ccccc1)C(=O)N[C@@H](Cc1ccccc1)C(=O)Nc1ccc([N+](=O)[O-])cc1Cl, the Ki rises from 2.29 µM to 4.3 µM (1.9-fold).

First: CC1CCN(C(=O)N[C@H](C(=O)N[C@@H](Cc2ccccc2)C(=O)N[C@@H](Cc2ccccc2)C(=O)Nc2ccc([N+](=O)[O-])cc2Cl)C(C)C)O1 (stereo not given in full)
Second: CC1CCN(C(=O)N[C@H](C(=O)N[C@@H](Cc2ccccc2)C(=O)N[C@H](C(=O)N[C@@H](Cc2ccccc2)C(=O)Nc2ccc([N+](=O)[O-])cc2Cl)C(C)O)C(C)C)O1 (stereo not given in full) ({X1-CO}-VF[Thr(3ξ)]F-{NH(2-Cl-4-NO2-phenyl)})
The Ki of the first is 1.8-fold higher: 2.9 µM for the first, 1.61 µM for the second.

Going from O=C(C[C@H](O)C(=O)N[C@@H](Cc1ccccc1)C(=O)Nc1ccc([N+](=O)[O-])cc1Cl)NC(Cc1ccccc1)C(=O)Nc1ccc([N+](=O)[O-])cc1Cl (stereo not given in full) to CC(C)[C@H](NC(=O)OCc1ccccc1)C(=O)N[C@@H](Cc1ccccc1)C(=O)N[C@H](C(=O)N[C@@H](Cc1ccccc1)C(=O)Nc1ccc([N+](=O)[O-])cc1Cl)C(C)O (stereo not given in full) (Cbz-VF[Thr(3ξ)]F-{NH(2-Cl-4-NO2-phenyl)}), the Ki falls from 3.1 µM to 1.51 µM (2.1-fold).

With CN(C)c1ccc(C(=O)N[C@@H](Cc2ccccc2)C(=O)Nc2ccc([N+](=O)[O-])cc2Cl)cc1 the Ki was 0.03 µM.
